One experiment concerns SK-OV-3. In words: Cytotoxicity against human SKOV3 cells after 48 hrs by SRB assay. The format is functional. The note with it: SK-OV-3, 48 h, read-out: ED50 (the source's name). The method, boiled down: (§1)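 Rapidly growing cells were harvested and seeded at (1-2) × 10^4 cells/well, then preincubated for 24 h. Compounds dissolved in culture medium were added in triplicate, and cells were incubated for 48 h at 37 °C under 5% CO2. Cells were fixed with cold TCA and stained with 0.4% SRB in 1% acetic acid. Bound dye was solubilized in 10 mM unbuffered Tris base and absorbance read at 520 nm.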
(In general: The SRB assay estimates cell density from bound dye.)

The subject of the next experiment is SK-MEL-2 (Homo sapiens). In words: Cytotoxicity against human SK-MEL-2 cells after 48 hrs by SRB assay. The note with it: SK-MEL-2, 48 h, read-out: ED50 (the source's name).
Another experiment relates to XF498. The experiment can be described thus: Cytotoxicity against human XF498 cells after 48 hrs by SRB assay. In kind it is functional. The conditions noted are these: XF498, 48 h, read-out: ED50 (the source's name). The essentials: as §1
The next experiment has as its system HCT-15. The experiment can be described thus: Cytotoxicity against human HCT15 cells after 48 hrs by SRB assay. In kind it is functional. The conditions noted are these: HCT-15, 48 h, read-out: ED50 (the source's name). The method, boiled down:
as §1

In a further experiment the test system is A549. In words: Cytotoxicity against human A549 cells after 48 hrs by SRB assay. In kind it is functional. The note with it: A549, 48 h, read-out: ED50 (the source's name). The essentials:
as §1

The subject of the next experiment is Chang. The experiment can be described thus: (§2) Inhibition of cholesterol biosynthesis in human Chang cells. In kind it is functional, cell-based.
Experiment [1] is described as follows: as §2. The format is functional, cell-based.

≈ marks a conversion by molar mass, not a printed value. Calls of active or inactive are those of the source. The calls are words filed in the database; no cut-off is given here.

With `COc1cccc2c1C(=O)c1c(O)c3c(c(O)c1C2=O)C[C@@](O)(C(=O)CO)C[C@@H]3O[C@H]1C[C@H](N)[C@H](O)[C@H](C)O1` [DOXORUBICIN], the EC50 came to 0.11 µg/mL (≈ 0.202 µM) in the experiment with SK-OV-3; 0.02 µg/mL (≈ 0.0368 µM) with SK-MEL-2 (Homo sapiens); 0.08 µg/mL (≈ 0.147 µM) with XF498; 0.04 µg/mL (≈ 0.0736 µM) with HCT-15; 0.02 µg/mL (≈ 0.0368 µM) in the experiment with A549.
For the compound `CCCCCCCCCCC/C=C\CC(COC[C@H](O)COP(=O)([O-])OCC[N+](C)(C)C)OC` (some centres undefined), the EC50 with SK-OV-3 amounted to 5.9 µg/mL (≈ 11.6 µM); in the experiment on SK-MEL-2 (Homo sapiens), 3.8 µg/mL (≈ 7.46 µM); in the experiment with XF498, 4 µg/mL (≈ 7.85 µM); in the experiment on HCT-15, 3.7 µg/mL (≈ 7.26 µM); in the experiment on A549 it was 6.3 µg/mL (≈ 12.4 µM).
For `CCCCCCCCCCCCCCC(COC[C@H](O)COP(=O)([O-])OCC[N+](C)(C)C)OC` (some centres undefined), the EC50 in the experiment on SK-OV-3 turned out to be 5.7 µg/mL (≈ 11.1 µM); in the experiment with SK-MEL-2 (Homo sapiens), 5.2 µg/mL (≈ 10.2 µM); in the experiment with XF498, 4.5 µg/mL (≈ 8.79 µM); with HCT-15, 5 µg/mL (≈ 9.77 µM); in the experiment with A549, 5.8 µg/mL (≈ 11.3 µM). The outcome in the experiment with Chang was inactive.
As a reminder, the IC50 is the concentration that inhibits the measured activity by half. High values mean weaker potency, low ones greater potency. On to `CCCCCCCCCCCC/C=C\CCOC[C@H](O)COP(=O)([O-])OCC[N+](C)(C)C`, for which the EC50 in the experiment with SK-OV-3, in the experiment with SK-MEL-2 (Homo sapiens), in the experiment with XF498, with HCT-15 and in the experiment on A549 was over 30 µg/mL in each case. Moreover, the IC50 in experiment [1] stood at 102 µg/mL (≈ 213 µM).
With `CCCCCCCCCCC/C=C\CCCOC[C@H](O)COP(=O)([O-])OCC[N+](C)(C)C`, the EC50 with SK-OV-3, with SK-MEL-2 (Homo sapiens), in the experiment on XF498, in the experiment on HCT-15 and in the experiment on A549 was over 30 µg/mL throughout. Moreover, the IC50 in experiment [1] was determined as 118 µg/mL (≈ 246 µM).
For `CCCCCCCCCCCCCCCCOC[C@@H](O)COP(=O)([O-])OCC[N+](C)(C)C`, the EC50 stood at 4.9 µg/mL (≈ 10.2 µM) with SK-OV-3; 5.4 µg/mL (≈ 11.2 µM) in the experiment with SK-MEL-2 (Homo sapiens); 4.9 µg/mL (≈ 10.2 µM) with XF498; 5.4 µg/mL (≈ 11.2 µM) in the experiment with HCT-15; 5.5 µg/mL (≈ 11.4 µM) in the experiment on A549. The result in the experiment with Chang was inactive.

These data come from ChEMBL document CHEMBL1150822, “Additional bioactive Lyso-PAF congeners from the sponge Spirastrella abata” (J Nat Prod, 2001).
